Activity calls are given as the source filed them.
Key:
Assay type in all cases: functional, organism-based
Candida albicans = assay: Antifungal activity against Candida albicans ATCC MYA-2876 at 100 ug/ml after 48 hrs by micro broth dilution method
In short: (§1)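 Broth microdilution in RPMI-1640 (NaHCO3, MOPS, pH 7.0). Compounds are dissolved in DMSO and serially diluted 2-fold to eight concentrations, with stocks of […]. Fungal inocula are 2 × 10³ cfu/mL. Plates are incubated 48 h at 28 °C. The MIC is the lowest concentration with no turbidity, and the highest concentration tested is 100 μg/mL.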

Candida parapsilosis = assay: Antifungal activity against Candida parapsilosis ATCC 22019 at 100 ug/ml after 48 hrs by micro broth dilution method; in short: as §1
Aspergillus fumigatus = assay: Antifungal activity against Aspergillus fumigatus CCTCC AF 93048 at 100 ug/ml after 48 hrs by micro broth dilution method; in short: as §1

Measured: Activity

C[C@@H]1C[C@H](C)C[C@H](C)[C@@H](O)CC(=O)O[C@H]([C@@H]2CCC[C@H]2C(=O)OCCN2CCNCC2)C/C=C/C=C(/C#N)[C@H](O)[C@@H](C)C1
inactive: all assays above

C[C@@H]1C[C@H](C)C[C@H](C)[C@@H](O)CC(=O)O[C@H]([C@@H]2CCC[C@H]2C(=O)OCc2ccccn2)C/C=C/C=C(/C#N)[C@H](O)[C@@H](C)C1
inactive: all assays above

C[C@@H]1C[C@H](C)C[C@H](C)[C@@H](O)CC(=O)O[C@H]([C@@H]2CCC[C@H]2C(=O)N2CCOCC2)C/C=C/C=C(/C#N)[C@H](O)[C@@H](C)C1
inactive: all assays above

C[C@@H]1C[C@H](C)C[C@H](C)[C@@H](O)CC(=O)O[C@H]([C@@H]2CCC[C@H]2C(=O)N2CCNCC2)C/C=C/C=C(/C#N)[C@H](O)[C@@H](C)C1
inactive: all assays above

COC(=O)[C@@H](CCSC)NC(=O)[C@@H]1CCC[C@H]1[C@@H]1C/C=C/C=C(/C#N)[C@H](O)[C@@H](C)C[C@H](C)C[C@H](C)C[C@H](C)[C@@H](O)CC(=O)O1
inactive: all assays above

CC(=O)N1CCN(CCOC(=O)[C@@H]2CCC[C@H]2[C@@H]2C/C=C/C=C(/C#N)[C@H](O)[C@@H](C)C[C@H](C)C[C@H](C)C[C@H](C)[C@@H](O)CC(=O)O2)CC1
inactive: all assays above

C[C@@H]1C[C@H](C)C[C@H](C)[C@@H](O)CC(=O)O[C@H]([C@@H]2CCC[C@H]2C(=O)OCCN2CCN(C(=O)OCc3ccccc3)CC2)C/C=C/C=C(/C#N)[C@H](O)[C@@H](C)C1
inactive: all assays above

C[C@@H]1C[C@H](C)C[C@H](C)[C@@H](O)CC(=O)O[C@H]([C@@H]2CCC[C@H]2C(=O)N2CCN(Cc3ccccc3)CC2)C/C=C/C=C(/C#N)[C@H](O)[C@@H](C)C1
inactive: all assays above

CCCCCN(CCCC)C(=O)[C@@H]1CCC[C@H]1[C@@H]1C/C=C/C=C(/C#N)[C@H](O)[C@@H](C)C[C@H](C)C[C@H](C)C[C@H](C)[C@@H](O)CC(=O)O1
inactive: all assays above

C[C@@H]1C[C@H](C)C[C@H](C)[C@@H](O)CC(=O)O[C@H]([C@@H]2CCC[C@H]2C(=O)OCCN2CCN(Cc3ccc(F)cc3)CC2)C/C=C/C=C(/C#N)[C@H](O)[C@@H](C)C1
inactive: all assays above

C[C@@H]1C[C@H](C)C[C@H](C)[C@@H](O)CC(=O)O[C@H]([C@@H]2CCC[C@H]2C(=O)OCCN2CCN(Cc3ccc(Cl)cc3)CC2)C/C=C/C=C(/C#N)[C@H](O)[C@@H](C)C1
inactive: all assays above

COC(=O)[C@@H](Cc1cnc[nH]1)NC(=O)[C@@H]1CCC[C@H]1[C@@H]1C/C=C/C=C(/C#N)[C@H](O)[C@@H](C)C[C@H](C)C[C@H](C)C[C@H](C)[C@@H](O)CC(=O)O1
inactive: all assays above

C[C@@H]1C[C@H](C)C[C@H](C)[C@@H](O)CC(=O)O[C@H]([C@@H]2CCC[C@H]2C(=O)N2CCN(CCO)CC2)C/C=C/C=C(/C#N)[C@H](O)[C@@H](C)C1
inactive: all assays above

C[C@@H]1C[C@H](C)C[C@H](C)[C@@H](O)CC(=O)O[C@H]([C@@H]2CCC[C@H]2C(=O)OCCN2CCN(Cc3ccc(F)cc3F)CC2)C/C=C/C=C(/C#N)[C@H](O)[C@@H](C)C1
inactive: all assays above

C[C@@H]1C[C@H](C)C[C@H](C)[C@@H](O)CC(=O)O[C@H]([C@@H]2CCC[C@H]2C(=O)OCCN2CCN(C(=O)OC(C)(C)C)CC2)C/C=C/C=C(/C#N)[C@H](O)[C@@H](C)C1
inactive: all assays above

CCC(=O)NNC(=O)[C@@H]1CCC[C@H]1[C@@H]1C/C=C/C=C(/C#N)[C@H](O)[C@@H](C)C[C@H](C)C[C@H](C)C[C@H](C)[C@@H](O)CC(=O)O1
inactive: all assays above

C[C@@H]1C[C@H](C)C[C@H](C)[C@@H](O)CC(=O)O[C@H]([C@@H]2CCC[C@H]2C(=O)OCCN2CCN(Cc3ccccc3)CC2)C/C=C/C=C(/C#N)[C@H](O)[C@@H](C)C1
inactive: all assays above

C[C@@H]1C[C@H](C)C[C@H](C)[C@@H](O)CC(=O)O[C@H]([C@@H]2CCC[C@H]2C(=O)OCCN2CCN(Cc3ccc([N+](=O)[O-])cc3)CC2)C/C=C/C=C(/C#N)[C@H](O)[C@@H](C)C1
inactive: all assays above

Cc1ccc(CN2CCN(CCOC(=O)[C@@H]3CCC[C@H]3[C@@H]3C/C=C/C=C(/C#N)[C@H](O)[C@@H](C)C[C@H](C)C[C@H](C)C[C@H](C)[C@@H](O)CC(=O)O3)CC2)cc1
inactive: all assays above

C[C@@H]1C[C@H](C)C[C@H](C)[C@@H](O)CC(=O)O[C@H]([C@@H]2CCC[C@H]2C(=O)OCC2CC2)C/C=C/C=C(/C#N)[C@H](O)[C@@H](C)C1
inactive: all assays above

C[C@@H]1C[C@H](C)C[C@H](C)[C@@H](O)CC(=O)O[C@H]([C@@H]2CCC[C@H]2C(=O)OCCc2ccccc2)C/C=C/C=C(/C#N)[C@H](O)[C@@H](C)C1
inactive: all assays above

COC(=O)[C@@H](Cc1ccccc1)NC(=O)[C@@H]1CCC[C@H]1[C@@H]1C/C=C/C=C(/C#N)[C@H](O)[C@@H](C)C[C@H](C)C[C@H](C)C[C@H](C)[C@@H](O)CC(=O)O1
inactive: all assays above

CC(=O)CN1CCN(CCOC(=O)[C@@H]2CCC[C@H]2[C@@H]2C/C=C/C=C(/C#N)[C@H](O)[C@@H](C)C[C@H](C)C[C@H](C)C[C@H](C)[C@@H](O)CC(=O)O2)CC1
inactive: all assays above

COC(=O)[C@@H](Cc1c[nH]c2ccccc12)NC(=O)[C@@H]1CCC[C@H]1[C@@H]1C/C=C/C=C(/C#N)[C@H](O)[C@@H](C)C[C@H](C)C[C@H](C)C[C@H](C)[C@@H](O)CC(=O)O1
inactive: all assays above

COC(=O)[C@@H](CC(C)C)NC(=O)[C@@H]1CCC[C@H]1[C@@H]1C/C=C/C=C(/C#N)[C@H](O)[C@@H](C)C[C@H](C)C[C@H](C)C[C@H](C)[C@@H](O)CC(=O)O1
inactive: all assays above

C[C@@H]1C[C@H](C)C[C@H](C)[C@@H](O)CC(=O)O[C@H]([C@@H]2CCC[C@H]2C(=O)OCCN2CCN(Cc3ccc(Br)cc3)CC2)C/C=C/C=C(/C#N)[C@H](O)[C@@H](C)C1
inactive: all assays above

COc1ccc(N2CCN(C(=O)[C@@H]3CCC[C@H]3[C@@H]3C/C=C/C=C(/C#N)[C@H](O)[C@@H](C)C[C@H](C)C[C@H](C)C[C@H](C)[C@@H](O)CC(=O)O3)CC2)cc1
inactive: all assays above

C[C@@H]1C[C@H](C)C[C@H](C)[C@@H](O)CC(=O)O[C@H]([C@@H]2CCC[C@H]2C(=O)OCCN2CCN(C(=O)c3ccccc3)CC2)C/C=C/C=C(/C#N)[C@H](O)[C@@H](C)C1
inactive: all assays above

C[C@@H]1C[C@H](C)C[C@H](C)[C@@H](O)CC(=O)O[C@H]([C@@H]2CCC[C@H]2C(=O)N2CCN(C)CC2)C/C=C/C=C(/C#N)[C@H](O)[C@@H](C)C1
inactive: all assays above

COc1ccc2[nH]cc(CCNC(=O)[C@@H]3CCC[C@H]3[C@@H]3C/C=C/C=C(/C#N)[C@H](O)[C@@H](C)C[C@H](C)C[C@H](C)C[C@H](C)[C@@H](O)CC(=O)O3)c2c1
inactive: all assays above
